# Reference: paper PMC7717452 (Journal of Enzyme Inhibition and Medicinal Chemistry, 2020)
# Several values for one entry are separate records, joined by “and”; a condition that tells them apart may be missing. Equal values may be shown once. Read-outs that look alike come from different tables or passages of the source.
# Assays:
# [1] = target: T1, LiTryS (Leishmania infantum trypanothione synthetase) (Leishmania infantum, UniProt A4I2Z3); experiment: TryS activity end-point assay; assay type: biochemical; conditions: for IC50: ± 2σ, ∼30 assumed for 50 ± 5% inhibition at 30 µM
# T1 sequence (A4I2Z3 1-652): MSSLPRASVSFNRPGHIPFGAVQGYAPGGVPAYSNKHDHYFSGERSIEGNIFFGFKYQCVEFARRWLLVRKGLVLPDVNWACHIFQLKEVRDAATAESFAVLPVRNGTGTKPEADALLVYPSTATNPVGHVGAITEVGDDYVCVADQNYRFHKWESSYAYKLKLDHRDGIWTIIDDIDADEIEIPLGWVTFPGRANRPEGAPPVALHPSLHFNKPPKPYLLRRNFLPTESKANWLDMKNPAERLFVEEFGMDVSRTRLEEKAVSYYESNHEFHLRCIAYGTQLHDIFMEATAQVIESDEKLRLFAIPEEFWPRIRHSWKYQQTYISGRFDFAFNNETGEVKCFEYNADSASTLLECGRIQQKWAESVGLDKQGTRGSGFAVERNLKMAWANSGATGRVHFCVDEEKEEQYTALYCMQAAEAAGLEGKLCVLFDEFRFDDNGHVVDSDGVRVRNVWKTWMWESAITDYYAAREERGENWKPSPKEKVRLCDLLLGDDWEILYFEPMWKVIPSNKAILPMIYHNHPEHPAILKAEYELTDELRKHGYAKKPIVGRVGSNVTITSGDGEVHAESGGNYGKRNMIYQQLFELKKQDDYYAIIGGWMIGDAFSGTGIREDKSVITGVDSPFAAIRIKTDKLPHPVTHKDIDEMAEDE
# Summary of the method: (§1)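 Recombinant TryS end-point assay in 100 mM HEPES pH 7.4 with 5 mM DTT, 10 mM MgSO4 and 0.5 mM EDTA. ATP was 150 µM and spermidine 2 mM. GSH was 0.25 mM for LiTryS, 0.05 mM for TbTryS and 0.57 mM for TcTryS. Enzyme started the reaction and BIOMOL Green stopped it after 15 min. A650 was read after 20 min at room temperature. Values were corrected with no-enzyme blanks and for compound interference with phosphate. At least quadruplicates; IC50 is given ± 2σn-1.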
# TbTryS = target: T2, TbTryS (Trypanosoma brucei brucei, UniProt Q8IEX1); experiment: TryS activity end-point assay; assay type: biochemical
# T2 sequence (Q8IEX1 1-627): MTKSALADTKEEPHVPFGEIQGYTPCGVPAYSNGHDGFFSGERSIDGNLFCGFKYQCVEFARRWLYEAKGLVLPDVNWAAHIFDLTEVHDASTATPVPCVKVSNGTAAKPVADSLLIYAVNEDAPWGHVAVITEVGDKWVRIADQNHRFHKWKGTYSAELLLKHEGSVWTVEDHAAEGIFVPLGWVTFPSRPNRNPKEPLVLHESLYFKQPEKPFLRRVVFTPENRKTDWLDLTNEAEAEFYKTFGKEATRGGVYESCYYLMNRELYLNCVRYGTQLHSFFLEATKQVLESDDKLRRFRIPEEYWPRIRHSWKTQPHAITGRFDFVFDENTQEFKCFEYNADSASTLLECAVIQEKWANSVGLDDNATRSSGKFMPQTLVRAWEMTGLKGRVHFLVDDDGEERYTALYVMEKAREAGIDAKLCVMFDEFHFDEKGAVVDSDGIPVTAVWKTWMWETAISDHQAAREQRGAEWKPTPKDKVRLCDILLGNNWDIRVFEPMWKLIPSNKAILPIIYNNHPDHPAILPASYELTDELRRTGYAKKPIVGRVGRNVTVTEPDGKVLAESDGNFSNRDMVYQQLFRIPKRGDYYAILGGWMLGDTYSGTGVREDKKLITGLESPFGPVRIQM
# Summary of the method: as §1
# LiTryS [2] = target: T3, LiTryS (Leishmania infantum, UniProt A4I2Z3); experiment: Kinetic assays for LiTryS; assay type: biochemical; conditions: double reciprocal plots
# T3 sequence (A4I2Z3 1-652): T1 sequence (A4I2Z3 1-652)
# Summary of the method: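 LiTryS in 100 mM HEPES pH 7.4, 10 mM MgSO4, 0.5 mM EDTA, 5 mM DTT at 28 °C. Enzyme-started, linear 15 min, colorimetric stop, A650 after 20 min. Variable GSH 100–3 µM (SP 13 mM, ATP 200 µM); ATP 200–6 µM (SP 13 mM, GSH 250 µM); SP 13–0.41 mM or GSP 250–7.8 µM (ATP 200 µM, GSH 250 µM).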
# [3] = tested on: Mouse macrophages from the cell line J774; experiment: Cytotoxicity assay; assay type: cell-based; conditions: 24 h, non-infected J774
# Summary of the method: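 J774 mouse macrophages were grown in DMEM with 10% FBS and penicillin/streptomycin at 37 °C in humidified 5% CO2. Cells were seeded at 6 × 10^4 cells/mL and exposed the next day for 24 h to test compound at 100 to 0.001 µM (200 µM for one compound). The WST-1 signal was read at A450. % cytotoxicity was calculated against DMSO-treated and untreated cells, and CC50 is given ± σn–1.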
# [4] = tested on: L. braziliensis amastigotes; experiment: Macrophage infection assay, L. braziliensis amastigotes; assay type: cell-based, Leishmania braziliensis; conditions: for SI, L. braziliensis amastigotes: selectivity index, macrophage CC50 and amastigote EC50
# Summary of the method: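 J774 macrophages were plated on coverslips at 1 × 10^5 cells/mL in DMEM with 1% FBS. They were infected with stationary-phase L. braziliensis promastigotes (MHOM/BR/01/BA788; 1:20) for 2 h at room temperature, then 22 h at 35 °C. After washing, cells got test compound (5 or 10 µM, or 10–0.01 µM) in 1% DMSO for 24 h at 37 °C and 5% CO2. Cells were EtOH-fixed and DAPI-stained, and 100–200 macrophages were imaged. % infected cells is relative to DMSO.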
# L. infantum amastigotes = experiment: Macrophage infection assay, L. infantum amastigotes; assay type: cell-based, Leishmania infantum; conditions: for SI, L. infantum amastigotes: selectivity index, macrophage CC50 and amastigote EC50
# Summary of the method: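 J774 macrophages on coverslips (1 × 10^5 cells/mL, DMEM with 1% FBS) were infected with stationary-phase L. infantum promastigotes (1:20) for 2 h at room temperature, then 22 h at 37 °C. After washing, test compound (10–0.01 µM, up to seven concentrations, at least duplicates, 1% DMSO) was added for 24 h at 37 °C. DAPI-stained infected cells were counted by microscopy relative to DMSO. EC50 came from a four-parameter sigmoid fit.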
# [5] = tested on: L. infantum promastigotes (WT and TryS sKO); experiment: Intracellular low molecular mass thiols, promastigotes; assay type: cell-based, Leishmania infantum; conditions: 7 µM, 24 h
# Summary of the method: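 L. infantum promastigotes (MHOM MA67I7MAP263, WT or TryS single knockout) were seeded at 5 × 10^5/mL in RPMI at 28 °C with 7 µM test compound or 1% DMSO for 24 h. Thiols were reduced with 70 mM NaBH4 in 40 mM HEPES pH 8.0, labelled with 2 mM monobromobimane (70 °C, 3 min) and acid-extracted. They were separated by C18 HPLC against GSH/T(SH)2 standards (2.5–75 nmol), and peak areas are given as % of untreated WT. At least duplicates; unpaired t-test.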
# [6] = tested on: L. infantum amastigotes (WT and sKO); experiment: Intracellular low molecular mass thiols, amastigotes in J774 macrophages; assay type: cell-based, Leishmania infantum; conditions: 1 µM, 24 h, vs non-treated control
# Summary of the method: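 J774 macrophages at 50% confluence were infected with stationary-phase L. infantum WT or single knockout promastigotes (1:40) for 2 h at room temperature, then 22 h at 37 °C. After washing, cells were treated or not with 1 µM test compound for 24 h. Thiols were reduced with NaBH4, labelled with monobromobimane, then separated by C18 HPLC against standards. Non-infected macrophage GSH was subtracted, and values are fold-change versus non-treated. At least duplicates; t-test.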
# TcTryS = target: T4, TcTryS (Trypanosoma cruzi, UniProt Q9GT49); experiment: TryS activity end-point assay; assay type: biochemical; conditions: for IC50: IC50 value, TcTryS, ± 2σ, ~30 assumed for 50 ± 5% inhibition at 30 µM
# T4 sequence (Q9GT49 1-647): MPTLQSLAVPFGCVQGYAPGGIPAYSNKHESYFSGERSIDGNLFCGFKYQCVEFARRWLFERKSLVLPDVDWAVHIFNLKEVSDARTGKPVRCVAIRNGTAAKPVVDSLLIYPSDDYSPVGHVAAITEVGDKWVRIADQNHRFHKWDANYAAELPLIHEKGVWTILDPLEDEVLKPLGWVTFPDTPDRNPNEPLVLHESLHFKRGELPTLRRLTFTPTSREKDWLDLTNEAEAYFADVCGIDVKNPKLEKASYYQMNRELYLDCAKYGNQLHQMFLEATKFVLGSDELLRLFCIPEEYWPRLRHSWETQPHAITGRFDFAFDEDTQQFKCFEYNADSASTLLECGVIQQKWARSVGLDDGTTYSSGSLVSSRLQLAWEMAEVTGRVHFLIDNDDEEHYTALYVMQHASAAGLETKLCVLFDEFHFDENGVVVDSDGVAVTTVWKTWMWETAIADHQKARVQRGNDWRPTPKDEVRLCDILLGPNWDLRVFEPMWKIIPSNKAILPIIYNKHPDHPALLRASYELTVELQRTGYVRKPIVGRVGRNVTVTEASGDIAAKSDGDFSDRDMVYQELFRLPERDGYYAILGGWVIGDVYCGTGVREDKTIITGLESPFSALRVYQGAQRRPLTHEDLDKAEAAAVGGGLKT
# Summary of the method: as §1
# LiTryS [7] = target: T3, LiTryS; conditions: read-out: Ki, nucleotide-binding site of the enzyme; ADP; cited from earlier work
# [8] = 30 µM, NA = not active (enzyme activity > 95%)
smiles,measurement,setting,value
Cl.O=C(CN1C(=O)Cc2c([nH]c3ccc(Br)cc23)-c2ccc(Cl)cc21)N1CCNCC1 [Compound 20],IC50,"[1]; IC50 value, LiTryS",0.3 µM
same,IC50,"TbTryS; IC50 value, TbTryS, ± 2σ, ~30 assumed for 50 ± 5% inhibition at 30 µM",~30 µM
same,Inhibition mode with respect to ATP and GSH,LiTryS [2]; ATP or GSH variable,uncompetitive inhibition
same,Inhibition mode with respect to SP and GSP,LiTryS [2]; SP or GSP variable,competitive inhibition
same,CC50,"[3]; read-out: CC50, macrophages",8.1 ± 0.1 µM
same,% infection by L. braziliensis at 5 µM,"[4]; 5 µM, 24 h, relative to infected non-treated macrophages",15% and 15 ± 1 at 5 µM %
same,"SI, L. braziliensis amastigotes",[4],≥ 21
same,"SI, L. infantum amastigotes",L. infantum amastigotes,9
same,"T(SH)2 decrease, WT promastigotes",[5]; WT cells,88%
same,"T(SH)2 content, sKO promastigotes","[5]; sKO cells, detection limit 0.5 nmol T(SH)2/100 million cells",undetectable
same,"GSH accumulation, WT amastigotes",[6],16 fold
same,"GSH accumulation, sKO amastigotes",[6],10 fold
same,"T(SH)2 depletion, WT amastigotes",[6],about 40%
same,"T(SH)2 depletion, sKO amastigotes",[6],~82%
CC(C)(C)OC(=O)N1CCN(CCNC(=O)CN2C(=O)Cc3c([nH]c4ccc(Br)cc34)-c3ccc(Cl)cc32)CC1 [Compound 34],IC50,"[1]; IC50 value, LiTryS",~30 µM
same,IC50,TcTryS,20 µM
"CN1CCN(C(=O)CN2C(=O)Cc3c([nH]c4ccc(Br)cc34)-c3ccc(Cl)cc32)CC1 [Compound 21, 9-Bromo-3-chloro-5-[2-(4-methylpiperazin-1-yl)-2-oxoethyl]-7,12-dihydrobenzo[2,3]azepino[4,5-b]indol-6(5H)one]",IC50,"[1]; read-out: IC50 value, LiTryS",0.4 ± 0.1 µM
same,% infection by L. braziliensis at 10 µM,"[4]; 10 µM, 24 h, relative to infected non-treated macrophages",65 ± 7%
same,"SI, L. braziliensis amastigotes",[4],5
same,EC50,"L. infantum amastigotes; read-out: EC50, amastigotes L. infantum, intracellular amastigotes in J774, 24 h",1 ± 0.5 µM
"O=C1Cc2c([nH]c3ccc(Br)cc23)-c2ccc(Cl)cc2N1 [Compound 1, 3-Chlorokenpaullone]","% TryS inhibition at 30 µM, LiTryS",[1]; [8],inactive
same,"% TryS inhibition at 30 µM, TcTryS",TcTryS; [8],inactive
same,"% TryS inhibition at 30 µM, TbTryS",TbTryS; [8],inactive
same,"% cytotoxicity at 200 µM, macrophages",[3]; 200 µM,0 at 200 µM %
Nc1ncnc2c1ncn2[C@@H]1O[C@H](COP(=O)(O)OP(=O)(O)O)[C@@H](O)[C@H]1O [ADP],Ki,LiTryS [7],90 µM
"C[C@@H]1[C@H](O)[C@@H](C)/C=C/C=C/C=C/C=C/C=C/C=C/C=C/[C@H](O[C@@H]2O[C@H](C)[C@@H](O)[C@H](N)[C@@H]2O)C[C@@H]2O[C@](O)(C[C@@H](O)C[C@@H](O)[C@H](O)CC[C@@H](O)C[C@@H](O)CC(=O)O[C@H]1C)C[C@H](O)[C@H]2C(=O)O [Amphotericin B, reference compound]","SI, L. braziliensis amastigotes",[4],59
same,"SI, L. infantum amastigotes",L. infantum amastigotes,100
CC(C)(C)OC(=O)NCCCCNC(=O)CN1C(=O)Cc2c([nH]c3ccc(Br)cc23)-c2ccc(Cl)cc21 [Compound 36],IC50,"[1]; IC50 value, LiTryS",~30 µM
same,IC50,TcTryS,25 µM
